# Measurements taken from paper PMC10464600 (ACS chemical biology, 2022).
# Assays:
# [1] = test system: ROS in carrageenan-induced inflamed footpad; assay: Chemiluminescence imaging of ROS in carrageenan-induced footpad inflammation; type: in vivo, C57BL/6 mice; settings: luminol 5 mg/kg i.v.
# [2] = molecular target: T1, mCOX-2 (Mus musculus, UniProt Q05769); assay: Purified COX-2 isozyme inhibition, TLC assay with [1-14C]arachidonic acid; type: biochemical; settings: read-out: IC50, inhibition of COX-2, 14C-arachidonic acid substrate
# T1 sequence (Q05769 18-604): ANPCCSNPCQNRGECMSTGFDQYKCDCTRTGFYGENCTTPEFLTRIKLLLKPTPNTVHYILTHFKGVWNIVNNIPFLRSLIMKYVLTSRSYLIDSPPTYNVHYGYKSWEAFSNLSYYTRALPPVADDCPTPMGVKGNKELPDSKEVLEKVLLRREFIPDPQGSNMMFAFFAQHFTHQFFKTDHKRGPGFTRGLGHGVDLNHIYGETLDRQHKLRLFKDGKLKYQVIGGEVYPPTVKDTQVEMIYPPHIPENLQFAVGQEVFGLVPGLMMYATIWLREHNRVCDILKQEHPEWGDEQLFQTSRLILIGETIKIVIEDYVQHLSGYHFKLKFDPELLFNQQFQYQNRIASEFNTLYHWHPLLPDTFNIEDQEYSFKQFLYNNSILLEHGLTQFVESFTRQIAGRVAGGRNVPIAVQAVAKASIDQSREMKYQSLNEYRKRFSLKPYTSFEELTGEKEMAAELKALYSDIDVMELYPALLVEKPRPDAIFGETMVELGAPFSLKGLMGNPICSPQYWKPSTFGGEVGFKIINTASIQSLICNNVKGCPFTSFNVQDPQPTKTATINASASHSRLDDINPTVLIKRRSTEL
# [3] = test system: 1483 HNSCC cells; assay: Cell imaging assay, fluorescence microscopy; type: cell-based
# Procedure, shortened: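 1483 HNSCC cells in HBSS/Tyrode's, grown to 50% confluency, given 200 nM probe for 0.25 h at 37 °C, washed three times, imaged (propidium iodide filter, 0.5 s exposure, gain 2) at 0.5 and 3 h post-addition. Intensity read at 586/607 nm. Triplicates; Welch-corrected unpaired t test, error as standard error.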
# [4] = molecular target: T2, COX-2 in 1483 HNSCC cells (Homo sapiens, UniProt P35354); assay: Cell-based COX-2 inhibition assay in intact 1483 HNSCC cells; settings: read-out: IC50, cellular COX-2 inhibition
# T2 sequence (P35354 18-604): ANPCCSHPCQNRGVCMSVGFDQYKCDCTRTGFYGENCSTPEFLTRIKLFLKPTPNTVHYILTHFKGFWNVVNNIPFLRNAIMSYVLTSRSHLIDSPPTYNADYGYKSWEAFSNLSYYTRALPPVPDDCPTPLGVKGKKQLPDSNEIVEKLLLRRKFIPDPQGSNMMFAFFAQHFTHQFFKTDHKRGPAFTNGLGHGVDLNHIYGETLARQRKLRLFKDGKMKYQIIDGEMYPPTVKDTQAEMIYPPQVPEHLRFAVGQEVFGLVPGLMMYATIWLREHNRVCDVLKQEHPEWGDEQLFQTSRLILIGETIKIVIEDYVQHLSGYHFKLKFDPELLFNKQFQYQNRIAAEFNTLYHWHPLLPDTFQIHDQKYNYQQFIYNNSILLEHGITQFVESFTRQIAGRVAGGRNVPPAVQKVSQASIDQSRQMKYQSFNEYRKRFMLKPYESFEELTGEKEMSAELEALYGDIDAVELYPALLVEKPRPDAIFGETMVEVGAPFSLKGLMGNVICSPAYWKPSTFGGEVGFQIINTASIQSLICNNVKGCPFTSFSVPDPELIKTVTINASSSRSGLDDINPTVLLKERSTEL
# [5] = test system: COX-2 and ROS in carrageenan-induced inflamed footpad; assay: Fluorescence imaging of carrageenan-induced footpad inflammation; type: in vivo, C57BL/6 mice
# [6] = Photophysical properties; type: physicochemical
# Procedure, shortened: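 Samples were diluted to 1 μM and scanned on a photon-counting fluorometer in a 10 x 4 mm cuvette at 25 °C, with excitation/emission spectra recorded in triplicate. Quantum yield was taken relative to a reference fluorophore standard. Extinction coefficient came from absorbance spectra (10 mm pathlength) at 10, 8, 6, 4 and 2 μM dilutions.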
# [7] = In vivo pharmacokinetic assay, plasma concentration by LC-MS; settings: CD-1 mice, 10 mg/kg i.p.
# [8] = 200 nM, 1483 HNSCC cells, after washout
compound,measurement,setting,value
Nc1cccc2c(=O)[nH][nH]c(=O)c12 [luminol],"fold luminescence, inflamed versus control footpads",[1],12 fold
same,chemiluminescence emission in inflamed footpads (mean ± sd),"[1]; 6 h after carrageenan, n = 8, p < 0.0004",1251.5 ± 94.9
fluorocoxib Q [FQ],IC50,[2],330 nM
same,cell fluorescence at 0.5 h post-addition,[3]; [8],low fluorescence intensity
same,cell fluorescence at 3 h post-addition,[3]; [8],strong fluorescence
same,IC50,[4],280 nM
same,"fold increase in fluorescence, inflamed over non-inflamed footpads","[5]; 5 mg/kg i.p., imaging 24 h post-injection, average",9 fold
same,fluorescence in inflamed footpad (mean ± sd),"[5]; 5 mg/kg i.p., imaging 24 h post-injection, n = 8, p < 0.001",7.84x10^8 ± 1.25x10^8
same,background signal in non-inflamed footpad,"[5]; wild-type C57BL/6 mice, FQ versus CF3-FA",extremely low background signal
same,extinction coefficient (ε),[6]; at 586 nm,< 0.4 mM⁻¹ cm⁻¹
same,quantum yield (Φfl),[6]; at 607 nm,< 0.19
same,plasma half-life,[7],exceeds 24 h
"COc1ccc2c(c1)c(CC(=O)NCCCCNC(=O)c1ccc(C3=c4cc5c6c(c4Oc4c3cc3c7c4CCCN7CCC3)CCC[N+]=6CCC5)c(C(=O)O)c1)c(C)n2C(=O)c1ccc(Cl)cc1 [FA, fluorocoxib A, reference compound]",extinction coefficient (ε),[6]; at 579 nm,45 mM⁻¹ cm⁻¹
same,quantum yield (Φfl),"[6]; at 602 nm, FA used as standard for comparison",0.93
"Cc1ccc(-c2cc(C(F)(F)F)nn2-c2ccc(S(N)(=O)=O)cc2)cc1 [celecoxib, reference compound]",effect of preincubation on fluorocoxib Q-H labeling of 1483 HNSCC cells,[3]; pretreatment before fluorocoxib Q-H,blocked
fluorocoxib Q-H [FQ-H],IC50,[2],240 nM
same,fluorescence labeling of 1483 HNSCC cells,"[3]; fluorocoxib Q-H alone, after repetitive washing",strong perinuclear fluorescence
same,IC50,[4],260 nM
same,extinction coefficient (ε),[6]; at 586 nm,44 mM⁻¹ cm⁻¹
same,quantum yield (Φfl),[6]; at 607 nm,0.90
